Some results are limits rather than exact numbers.

One may read the Kd as the equilibrium constant for the complex coming apart. Low values mean tighter binding, high ones weaker binding.

The target of the test is IgG receptor FcRn large subunit p51 (Homo sapiens, UniProt P55899). Kind of test: Binding affinity to human FcRn at pH 6 by surface plasmon resonance assay. The method, boiled down: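 Soluble human FcRn coupled to the dextran surface of a CM5 chip; peptide dilutions flowed over the chip. The equilibrium response at each dilution was plotted against concentration and fitted to a steady-state affinity model to give Kd.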
Sequence of IgG receptor FcRn large subunit p51 (P55899 whole entry): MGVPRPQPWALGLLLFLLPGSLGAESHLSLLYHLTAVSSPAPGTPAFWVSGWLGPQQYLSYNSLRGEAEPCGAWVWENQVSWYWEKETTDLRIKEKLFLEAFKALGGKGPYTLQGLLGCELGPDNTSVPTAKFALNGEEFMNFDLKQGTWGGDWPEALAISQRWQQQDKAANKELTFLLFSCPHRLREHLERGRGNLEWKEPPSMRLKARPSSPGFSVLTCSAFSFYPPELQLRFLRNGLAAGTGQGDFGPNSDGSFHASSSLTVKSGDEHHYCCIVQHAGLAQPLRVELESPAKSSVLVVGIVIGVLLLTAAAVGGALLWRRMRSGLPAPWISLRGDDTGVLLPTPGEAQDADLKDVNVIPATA
On the technique in general: Surface plasmon resonance follows binding to a sensor surface in real time, without labels.
As for `CC(C)C[C@H](NC(=O)CNC(=O)[C@@H](C)NC(=O)[C@H](Cc1ccccc1)NC(=O)[C@H](Cc1cnc[nH]1)NC(=O)CNC(=O)[C@@H](NC(=O)[C@@H](NC(=O)[C@H](Cc1ccccc1)NC(=O)[C@H](CCCNC(=N)N)NC(=O)[C@@H](N)CCC(N)=O)C(C)(C)S)[C@@H](C)O)C(=O)N[C@@H](Cc1ccc(O)cc1)C(=O)N1CCC[C@H]1C(=O)N[C@@H](CS)C(=O)N[C@@H](CC(N)=O)C(=O)NCC(=O)N1CCC[C@H]1C(=O)O`, the Kd amounted to 0.49 µM.

Regarding `CC(C)C[C@H](NC(=O)CNC(=O)CNC(=O)[C@@H](Cc1ccccc1)NC(=O)[C@H](Cc1cnc[nH]1)NC(=O)CNC(=O)[C@@H](NC(=O)[C@@H](NC(=O)[C@H](Cc1ccccc1)NC(=O)[C@H](CCCN=C(N)N)NC(=O)[C@@H](N)CCC(N)=O)C(C)(C)S)[C@@H](C)O)C(=O)N[C@@H](Cc1ccc(O)cc1)C(=O)N1CCC[C@H]1C(=O)N[C@@H](CS)C(=O)N[C@@H](CC(N)=O)C(=O)NCC(=O)N1CCC[C@H]1C(=O)O`, the equilibrium dissociation constant (Kd) is greater than 250 µM.

Turning to `CC(=O)Nc1ccc(C[C@H](NC(=O)[C@H](Cc2cnc[nH]2)NC(=O)CNC(=O)[C@@H](NC(=O)[C@@H](NC(=O)[C@H](Cc2ccccc2)NC(=O)[C@H](CCCN=C(N)N)NC(=O)[C@@H](N)CCC(N)=O)C(C)(C)S)[C@@H](C)O)C(=O)NCC(=O)NCC(=O)N[C@@H](CC(C)C)C(=O)N[C@@H](Cc2ccc(O)cc2)C(=O)N2CCC[C@H]2C(=O)N[C@@H](CS)C(=O)N[C@@H](CC(N)=O)C(=O)NCC(=O)N2CCC[C@H]2C(=O)O)cc1`, binding was put at a Kd of 270 µM.

Turning to `CC(C)C[C@H](NC(=O)CNC(=O)CNC(=O)[C@H](Cc1c(F)c(F)c(F)c(F)c1F)NC(=O)[C@H](Cc1cnc[nH]1)NC(=O)CNC(=O)[C@@H](NC(=O)[C@@H](NC(=O)[C@H](Cc1ccccc1)NC(=O)[C@H](CCCN=C(N)N)NC(=O)[C@@H](N)CCC(N)=O)C(C)(C)S)[C@@H](C)O)C(=O)N[C@@H](Cc1ccc(O)cc1)C(=O)N1CCC[C@H]1C(=O)N[C@@H](CS)C(=O)N[C@@H](CC(N)=O)C(=O)NCC(=O)N1CCC[C@H]1C(=O)O`, the Kd was 70 µM.

Compound `CC(C)C[C@H](NC(=O)CNC(=O)CNC(=O)[C@H](Cc1ccccc1)NC(=O)[C@H](Cc1cnc[nH]1)NC(=O)CNC(=O)[C@@H](NC(=O)[C@@H](NC(=O)[C@H](Cc1ccccc1)NC(=O)[C@H](CCCNC(=N)N)NC(=O)[C@@H](N)CCC(N)=O)C(C)(C)S)[C@@H](C)O)C(=O)N[C@@H](Cc1ccc([N+](=O)[O-])cc1)C(=O)N1CCC[C@H]1C(=O)N[C@@H](CS)C(=O)N[C@@H](CC(N)=O)C(=O)NCC(=O)N1CCC[C@H]1C(=O)O` returned a Kd of 180 µM.

For `CC(C)C[C@H](NC(=O)[C@H]1CSC2C[C@@H](NC(=O)[C@H](Cc3ccccc3)NC(=O)[C@H](Cc3cnc[nH]3)NC(=O)CNC(=O)[C@@H](NC(=O)[C@H](NC(=O)[C@H](Cc3ccccc3)NC(=O)[C@@H](N)CCCNC(=N)N)C(C)(C)S)[C@@H](C)O)C(=O)N21)C(=O)N[C@@H](Cc1ccc(O)cc1)C(=O)N1CCC[C@H]1C(=O)N[C@@H](CS)C(=O)O` (stereo partly drawn), the Kd was 0.99 µM.

The compound `CC(C)C[C@H](NC(=O)CNC(=O)CNC(=O)[C@H](Cc1ccccc1)NC(=O)[C@H](Cc1cnc[nH]1)NC(=O)CNC(=O)[C@@H](NC(=O)[C@@H](NC(=O)[C@H](Cc1ccccc1)NC(=O)[C@H](CCCNC(=N)N)NC(=O)[C@@H](N)CCC(N)=O)C(C)(C)S)[C@@H](C)O)C(=O)N(C)[C@@H](Cc1ccc(O)cc1)C(=O)N1CCC[C@H]1C(=O)N[C@@H](CS)C(=O)N[C@@H](CC(N)=O)C(=O)NCC(=O)N1CCC[C@H]1C(=O)O` gave a Kd of 92 µM.

On to `CC(C)C[C@H](NC(=O)[C@@H](Cc1ccc(O)cc1)NC(=O)CNC(=O)[C@H](Cc1ccccc1)NC(=O)[C@H](Cc1cnc[nH]1)NC(=O)CNC(=O)[C@@H](NC(=O)[C@@H](NC(=O)[C@H](Cc1ccccc1)NC(=O)[C@H](CCCN=C(N)N)NC(=O)[C@@H](N)CCC(N)=O)C(C)(C)S)[C@@H](C)O)C(=O)N[C@@H](Cc1ccc(O)cc1)C(=O)N1CCC[C@H]1C(=O)N[C@@H](CS)C(=O)N[C@@H](CC(N)=O)C(=O)NCC(=O)N1CCC[C@H]1C(=O)O`, for which the Kd is 1.5 µM. This Kd is about 61-fold lower than that of the compound before.

The values are drawn from ChEMBL document CHEMBL1150419, “Structure-activity relationships of a peptide inhibitor of the human FcRn:human IgG interaction” (Bioorg Med Chem, 2008).
